{"source": "ChEMBL document CHEMBL2062417", "about": "“Biotinylated quercetin as an intrinsic photoaffinity proteomics probe for the identification of quercetin target proteins” (Bioorg Med Chem, 2011)", "key": {"[1]": {"biological_target": "Calcium/calmodulin-dependent protein kinase type II subunit beta (Homo sapiens, UniProt Q13554)", "sequence (Q13554 whole entry)": "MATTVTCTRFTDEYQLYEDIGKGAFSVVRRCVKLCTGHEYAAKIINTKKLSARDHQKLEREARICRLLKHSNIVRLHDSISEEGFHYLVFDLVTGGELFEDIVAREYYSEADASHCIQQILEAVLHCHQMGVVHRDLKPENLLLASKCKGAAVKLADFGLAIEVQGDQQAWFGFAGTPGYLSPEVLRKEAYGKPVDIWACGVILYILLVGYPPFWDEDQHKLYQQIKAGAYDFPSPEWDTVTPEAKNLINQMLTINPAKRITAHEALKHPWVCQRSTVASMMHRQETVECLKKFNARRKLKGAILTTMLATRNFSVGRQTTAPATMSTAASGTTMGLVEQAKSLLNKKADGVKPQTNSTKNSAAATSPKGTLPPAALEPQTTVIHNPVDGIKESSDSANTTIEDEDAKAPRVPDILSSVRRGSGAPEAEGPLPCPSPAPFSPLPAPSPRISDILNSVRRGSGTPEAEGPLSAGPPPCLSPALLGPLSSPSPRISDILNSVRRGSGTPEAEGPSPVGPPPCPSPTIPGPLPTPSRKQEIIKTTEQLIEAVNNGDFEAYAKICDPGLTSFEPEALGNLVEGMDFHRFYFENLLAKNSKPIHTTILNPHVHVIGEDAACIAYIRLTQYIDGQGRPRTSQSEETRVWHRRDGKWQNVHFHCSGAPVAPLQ", "assay": "Inhibition of CAMK2 using autocamtide-2 as substrate after 30 mins by PKLight assay"}, "Jurkat": {"test_system": "Jurkat", "assay": "Inhibition of heat shock-induced HSP70 expression in human Jurkat cells at 145 uM treated 2 hrs before beat shock challenge measured after 8 hrs by Western blotting", "assay_type": "functional, cell-based", "method_in_brief": "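Jurkat cells (low basal HSP70) got 145 μM compound or DMSO vehicle for 2 h, then a 30 min 43 °C heat shock and 8 h recovery at 37 °C. HSP70 and actin were read by Western blot. Controls were unheated cells and heated cells with no additive.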"}}, "note": "The source made the active and inactive calls. The rule behind the calls is not given here.", "data": [{"smiles": "O=c1c(O)c(-c2ccc(O)c(O)c2)oc2cc(O)cc(O)c12", "note": "[QUERCETIN]", "values": [{"measurement": "IC50", "setting": "[1]", "value": 3, "unit": "µM"}, {"measurement": "inhibition", "setting": "Jurkat", "value": "Active"}]}]}
